Assay results from ChEMBL document CHEMBL1914427, “Design, synthesis and biological evaluation of benzo[1.3.2]dithiazolium ylide 1,1-dioxide derivatives as potential dual cyclooxygenase-2/5-lipoxygenase inhibitors” (Bioorg Med Chem, 2011).
Active and inactive are the calls of the source. The calls are words filed in the database; no cut-off is given here.

Assays:
[1] = target: T1, Prostaglandin G/H synthase 2 (Homo sapiens) (UniProt P35354); assay: Inhibition of human recombinant COX2 expressed in Sf21 cells assessed as conversion of arachidonic acid to PGE2 at 10 uM preincubated for 15 mins measured after 5 mins by enzyme immunoassay
T1 sequence (whole entry): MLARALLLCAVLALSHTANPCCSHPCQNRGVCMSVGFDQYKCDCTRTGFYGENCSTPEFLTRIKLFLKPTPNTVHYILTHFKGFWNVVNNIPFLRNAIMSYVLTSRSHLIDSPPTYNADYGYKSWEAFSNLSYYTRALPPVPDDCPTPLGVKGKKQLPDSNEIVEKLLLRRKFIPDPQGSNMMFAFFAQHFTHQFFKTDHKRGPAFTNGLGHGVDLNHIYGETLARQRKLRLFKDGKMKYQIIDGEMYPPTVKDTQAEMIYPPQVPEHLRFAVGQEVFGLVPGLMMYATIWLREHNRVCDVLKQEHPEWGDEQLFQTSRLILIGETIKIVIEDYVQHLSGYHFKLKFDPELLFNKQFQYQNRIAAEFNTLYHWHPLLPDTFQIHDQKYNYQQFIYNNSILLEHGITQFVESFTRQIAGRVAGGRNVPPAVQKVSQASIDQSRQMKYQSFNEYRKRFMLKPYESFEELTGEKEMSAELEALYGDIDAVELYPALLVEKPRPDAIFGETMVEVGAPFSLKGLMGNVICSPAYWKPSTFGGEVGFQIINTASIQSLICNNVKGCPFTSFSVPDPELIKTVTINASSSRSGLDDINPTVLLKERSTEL
How it was run: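 Human recombinant COX-2 (Sf21-expressed, 0.11 U) preincubated with compound 15 min at 37 °C in Tris–HCl pH 7.7 containing 1 mM glutathione, phenol and hematin. Reaction started with 0.3 arachidonic acid. Run by a contract lab.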

[2] = target: T2, Polyunsaturated fatty acid 5-lipoxygenase (Homo sapiens) (UniProt P09917); assay: Inhibition of […] human 5-LOX in human PBML assessed as inhibition of A23187-induced LTB4 production at 10 uM preincubated for 15 mins measured after 15 mins by enzyme immunoassay
T2 sequence (whole entry): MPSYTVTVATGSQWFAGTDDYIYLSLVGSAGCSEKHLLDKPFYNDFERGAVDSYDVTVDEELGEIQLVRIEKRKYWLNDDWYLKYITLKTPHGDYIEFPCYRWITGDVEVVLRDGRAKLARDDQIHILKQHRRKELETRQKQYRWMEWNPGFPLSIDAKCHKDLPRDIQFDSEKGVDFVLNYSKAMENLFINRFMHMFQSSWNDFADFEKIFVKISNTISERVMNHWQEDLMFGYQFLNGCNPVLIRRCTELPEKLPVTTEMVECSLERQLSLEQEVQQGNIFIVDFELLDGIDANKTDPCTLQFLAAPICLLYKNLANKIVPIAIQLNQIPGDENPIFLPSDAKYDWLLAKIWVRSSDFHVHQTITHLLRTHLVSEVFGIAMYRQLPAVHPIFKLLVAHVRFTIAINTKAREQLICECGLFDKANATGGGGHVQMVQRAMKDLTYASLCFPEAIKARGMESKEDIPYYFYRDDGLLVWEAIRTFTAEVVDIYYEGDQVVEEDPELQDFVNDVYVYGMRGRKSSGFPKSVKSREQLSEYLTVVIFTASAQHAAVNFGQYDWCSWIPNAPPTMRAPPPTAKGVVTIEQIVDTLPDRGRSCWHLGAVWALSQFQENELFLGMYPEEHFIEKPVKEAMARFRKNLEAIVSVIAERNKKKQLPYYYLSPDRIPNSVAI
How it was run: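 Human PBML (5 × 10⁶ cells/mL) in HBSS pH 7.4 preincubated with compound 15 min at 37 °C. Calcium ionophore A23187 (30) then added, 15 min at 37 °C, and reaction stopped with 1 N HCl.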

[3] = target: T3, Polyunsaturated fatty acid 5-lipoxygenase (Homo sapiens, UniProt P09917); assay: Inhibition of […] human PBML assessed as inhibition of A23187-induced LTB4 production preincubated for 15 mins measured after 15 mins by enzyme immunoassay
T3 sequence (P09917 whole entry): T2 sequence (whole entry)

[4] = target: T4, Prostaglandin G/H synthase 2 (Homo sapiens, UniProt P35354); assay: Inhibition of human recombinant COX2 expressed in Sf21 cells assessed as conversion of arachidonic acid to PGE2 preincubated for 15 mins measured after 5 mins by enzyme immunoassay
T4 sequence (P35354 whole entry): T1 sequence (whole entry)

Rattus norvegicus [5] = assay: Antiinflammatory activity in Wistar rat assessed as inhibition of carrageenan-induced paw edema at 150 mg/kg, po administered 1 hr before carrageenan challenge measured after 3 hrs relative to vehicle treated control; format: functional
How it was run: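 Male Wistar rats given aspirin orally at 150 mg/kg, 1 h before intraplantar carrageenan (0.1 mL of 1% suspension) into the right hind paw. Hind paw edema read by plethysmometer 3 h after carrageenan; reduction taken relative to vehicle group.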

Rattus norvegicus [6] = assay: Antiinflammatory activity in Wistar rat assessed as inhibition of carrageenan-induced paw edema at 10 mg/kg, ip administered 30 mins before carrageenan challenge measured after 3 hrs relative to vehicle treated control; format: functional; settings: route intraperitoneal
How it was run: (§1)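 Male Wistar rats, held at 20–24 °C and 50–80% humidity on 12 h light/dark for at least three days, with chow and water unless fasted. Test article given IP at 10, 30 or 100 mg/kg in 1% Tween 80/0.9% NaCl, dosing volume 5 mL/kg, 30 min before intraplantar carrageenan (0.1 mL of 1% suspension) into the right hind paw. Edema read by plethysmometer at 3 h; inhibition taken relative to vehicle group.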

Rattus norvegicus [7] = assay: Antiinflammatory activity in Wistar rat assessed as inhibition of carrageenan-induced paw edema at 30 mg/kg, ip administered 30 mins before carrageenan challenge measured after 3 hrs relative to vehicle treated control; format: functional; settings: route intraperitoneal; how it was run: as §1
Rattus norvegicus [8] = assay: Antiinflammatory activity in Wistar rat assessed as inhibition of carrageenan-induced paw edema at 100 mg/kg, ip administered 30 mins before carrageenan challenge measured after 3 hrs relative to vehicle treated control; format: functional; settings: route intraperitoneal; how it was run: as §1
Rattus norvegicus [9] = assay: Antiinflammatory activity in ip dosed Wistar rat assessed as inhibition of carrageenan-induced paw edema administered 30 mins before carrageenan challenge measured after 3 hrs; format: functional, organism-based; how it was run: as §1

Row | SMILES | inhibition [1] | inhibition [2] | IC50 [3] [nM] | further results
1 | Cc1ccc(S2=NS(=O)(=O)c3ccc(S(N)(=O)=O)cc32)c(C)c1 (stereo not drawn) | inactive | inactive | – | –
2 | COC(=O)c1ccc2c(c1)S(=O)(=O)N=S2c1ccc(Br)cc1 (stereo not drawn) | 33% | – | 4100 | –
3 | COC1(c2cc(F)cc(OCCS3=NS(=O)(=O)c4cc([N+](=O)[O-])ccc43)c2)CCOCC1 (stereo not drawn) | 25% | 25% | – | –
4 | CCc1ccc(S2=NS(=O)(=O)c3ccc(S(N)(=O)=O)cc32)cc1 (stereo not drawn) | inactive | 7% | – | –
5 | CC(C)c1ccc(S2=NS(=O)(=O)c3cc([N+](=O)[O-])ccc32)cc1 (stereo not drawn) | – | – | 360 | IC50 [4]: 730 nM
6 | CC(C)c1ccc(S2=NS(=O)(=O)c3cc(S(N)(=O)=O)ccc32)cc1 (stereo not drawn) | 44% | 42% | – | –
7 | COc1ccc(S2=NS(=O)(=O)c3ccc(S(N)(=O)=O)cc32)cc1 (stereo not drawn) | inactive | 21% | – | –
8 | Cc1ccc(C2=NS(=O)(=O)c3ccccc32)cc1 | 16% | 9% | – | –
9 | NS(=O)(=O)c1cc2c(cc1Cl)S(c1ccc(Br)cc1)=NS2(=O)=O (stereo not drawn) | – | – | 25800 | IC50 [4]: 2300 nM
10 | NS(=O)(=O)c1ccc2c(c1)S(c1ccc(Br)cc1)=NS2(=O)=O (stereo not drawn) | – | 14% | – | –
11 | O=S1(=O)N=S(c2ccc(Br)cc2)c2ccccc21 (stereo not drawn) | 2% | 33% | – | –
12 | NS(=O)(=O)c1ccc2c(c1)S(=O)(=O)N=S2c1ccc(-c2ccccc2)cc1 (stereo not drawn) | 31% | – | 3450 | –
13 | O=[N+]([O-])c1ccc2c(c1)S(=O)(=O)N=S2c1ccc(C(F)(F)F)cc1 (stereo not drawn) | – | – | 3090 | IC50 [4]: 2990 nM
14 | CC(C)c1ccc(S2=NS(=O)(=O)c3ccc(S(N)(=O)=O)cc32)cc1 (stereo not drawn) | 10% | 19% | – | –
15 | CC(C)(C)c1ccc(S2=NS(=O)(=O)c3cc(S(N)(=O)=O)ccc32)cc1 (stereo not drawn) | 21% | 23% | – | –
16 | COc1ccc(S2=NS(=O)(=O)c3ccc(S(N)(=O)=O)cc32)cc1OC (stereo not drawn) | 6% | inactive | – | –
17 | NS(=O)(=O)c1ccc2c(c1)S(c1ccc(Cl)cc1Cl)=NS2(=O)=O (stereo not drawn) | 9% | inactive | – | –
18 | NS(=O)(=O)c1ccc2c(c1)S(c1ccc(Cl)cc1)=NS2(=O)=O (stereo not drawn) | inactive | 19% | – | –
19 | NS(=O)(=O)c1ccc2c(c1)S(c1cccc(Br)c1)=NS2(=O)=O (stereo not drawn) | 7% | 28% | – | –
20 | NS(=O)(=O)c1ccc2c(c1)S(c1ccc(Cl)c(Cl)c1)=NS2(=O)=O (stereo not drawn) | 14% | inactive | – | –
21 | NS(=O)(=O)c1ccc2c(c1)S(c1ccc(F)cc1F)=NS2(=O)=O (stereo not drawn) | inactive | inactive | – | –
22 | CC(=O)Oc1ccccc1C(=O)O [ASPIRIN] | – | – | – | inhibition in vivo at 150 mg/kg (Rattus norvegicus [5]): 38%

Row | SMILES | inhibition [1] | inhibition [2] | IC50 [3] [nM] | further results
23 | NS(=O)(=O)c1ccc2c(c1)S(=O)(=O)N=S2c1ccc(Br)cc1 (stereo not drawn) | 0% | – | 91100 | –
24 | CC(C)(C)c1ccc(S2=NS(=O)(=O)c3ccc(S(N)(=O)=O)cc32)cc1 (stereo not drawn) | inactive | 25% | – | –
25 | O=[N+]([O-])c1ccc2c(c1)S(=O)(=O)N=S2c1ccncc1 (stereo not drawn) | 15% | 17% | – | –
26 | Cc1ccc(S2=NS(=O)(=O)c3ccc(S(N)(=O)=O)cc32)cc1 (stereo not drawn) | 2% | 9% | – | –
27 | NS(=O)(=O)c1ccc2c(c1)S(c1ccc(F)cc1)=NS2(=O)=O (stereo not drawn) | 2% | 9% | – | –
28 | O=[N+]([O-])c1ccc2c(c1)S(=O)(=O)N=S2c1ccc(-c2ccccc2)cc1 (stereo not drawn) | – | – | 150 | IC50 [4]: 500 nM
29 | CCc1ccc(C2=NS(=O)(=O)c3cc(S(N)(=O)=O)ccc32)cc1 | 0% | 8% | – | –
30 | O=C(O)c1ccc2c(c1)S(=O)(=O)N=S2c1ccc(Br)cc1 (stereo not drawn) | 7% | 2% | – | –
31 | Cc1ccc(S2=NS(=O)(=O)c3ccc(S(N)(=O)=O)cc32)cc1C (stereo not drawn) | 15% | inactive | – | –
32 | CCc1ccc(S2=NS(=O)(=O)c3cc(S(C)(=O)=O)ccc32)cc1 (stereo not drawn) | 43% | 35% | – | –
33 | Cc1ccc2c(c1)S(=O)(=O)N=S2c1ccc(Br)cc1 (stereo not drawn) | 14% | – | 6050 | –
34 | COc1ccc(S2=NS(=O)(=O)c3cc([N+](=O)[O-])ccc32)cc1 (stereo not drawn) | – | – | 350 | IC50 [4]: 880 nM
35 | CC(C)(C)c1ccc(S2=NS(=O)(=O)c3cc([N+](=O)[O-])ccc32)cc1 (stereo not drawn) | – | – | 300 | IC50 [4]: 270 nM; inhibition in vivo at 10 mg/kg (Rattus norvegicus [6]): 14%; inhibition in vivo at 30 mg/kg (Rattus norvegicus [7]): 27%; inhibition in vivo at 100 mg/kg (Rattus norvegicus [8]): 65%; inhibition (Rattus norvegicus [9]): Dose-dependent effect
36 | O=S1(=O)N=C(c2ccc(Br)cc2)c2ccccc21 | 0% | 11% | – | –
37 | O=S1(=O)N=S(c2ccccc2)c2ccccc21 (stereo not drawn) | 0% | 14% | – | –
38 | COc1cc(OC)cc(OCCS2=NS(=O)(=O)c3cc([N+](=O)[O-])ccc32)c1 (stereo not drawn) | 35% | – | 3700 | –
39 | CS(=O)(=O)c1ccc2c(c1)S(=O)(=O)N=S2c1ccc(Br)cc1 (stereo not drawn) | – | – | 13500 | IC50 [4]: 1800 nM
40 | CCc1ccc(S2=NS(=O)(=O)c3cc([N+](=O)[O-])ccc32)cc1 (stereo not drawn) | – | – | 180 | IC50 [4]: 1700 nM
41 | NS(=O)(=O)c1ccc2c(c1)S(c1ccc(C(F)(F)F)cc1)=NS2(=O)=O (stereo not drawn) | inactive | 37% | – | –
42 | NC(=O)c1ccc2c(c1)S(=O)(=O)N=S2c1ccc(Br)cc1 (stereo not drawn) | 0% | 15% | – | –
43 | COc1ccc(S2=NS(=O)(=O)c3cc([N+](=O)[O-])ccc32)cc1OC (stereo not drawn) | 15% | – | 680 | –
